Experimental data published in ChEMBL document CHEMBL3580569, “N-Substituted Quinolinonyl Diketo Acid Derivatives as HIV Integrase Strand Transfer Inhibitors and Their Activity against RNase H Function of Reverse Transcriptase” (J Med Chem, 2015).

Columns and labels:
[1] = Selectivity index, ratio of CC50 for human HeLa-CD4-LTR-beta-gal cells to EC50 for HIV-1 3B infected in human HeLa-CD4-LTR-beta-gal cells; assay type: toxicity; conditions: read-out: Ratio CC50/EC50
HeLa = experiment: Cytotoxicity against human HeLa-CD4-LTR-beta-gal cells after 24 hrs by ATPlite reagent based luminescence analysis; assay type: cell-based
[2] = target: Human immunodeficiency virus type 1 reverse transcriptase (Human immunodeficiency virus 1) (UniProt Q72547); experiment: Inhibition of RNase H function of HIV1 reverse transcriptase using DNA/RNA hybrid as substrate at 10 uM by fluorescence spectrometer analysis
Summary of the method: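 RNase H activity of HIV-1 RT was measured with an RNA/DNA hybrid substrate at 250 nM final, with 150–800 ng RT, in 50 mM Tris-HCl pH 8.0, 60 mM KCl, 10 mM MgCl2 and 1% DMSO, against DMSO-only wells. Fluorescence (ex 485/em 520 nm) was read each minute over 10 min at 37 °C. Percent inhibition at 10 μM = 100(v0−vi)/v0 from initial rates, run in triplicate.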

[3] = target: T1, Human immunodeficiency virus type 1 integrase (Human immunodeficiency virus 1, UniProt Q7ZJM1)
[4] = target: T1, Human immunodeficiency virus type 1 integrase; remark: listed apart in the source
[5] = test system: Human immunodeficiency virus 1; experiment: Antiviral activity against HIV-1 3B infected in human HeLa-CD4-LTR-beta-gal cells assessed as inhibition of viral replication by SpectraMax GEMINI-XS plate reader analysis; assay type: functional, organism-based; conditions: Human immunodeficiency virus 1, 3B
Summary of the method: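 HeLa-CD4-LTR-β-gal cells kept in DMEM, 10% serum, 0.5 mg/mL G418; seeded 10000 cells/well the day before. Drug 3-fold serially diluted over six points on cells (top 50 μM), then fresh medium or concentrated HIV-1(IIIB) supernatant added.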

T1 sequence (Q7ZJM1 whole entry): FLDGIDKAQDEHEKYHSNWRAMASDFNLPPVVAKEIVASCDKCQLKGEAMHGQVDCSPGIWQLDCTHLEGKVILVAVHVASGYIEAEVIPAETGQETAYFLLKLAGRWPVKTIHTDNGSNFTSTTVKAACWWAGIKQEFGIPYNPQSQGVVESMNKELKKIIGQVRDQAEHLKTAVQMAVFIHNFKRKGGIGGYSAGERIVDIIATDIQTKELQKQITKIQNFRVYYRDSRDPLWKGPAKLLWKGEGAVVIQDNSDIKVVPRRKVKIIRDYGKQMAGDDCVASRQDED

Compound: CCOC(=O)/C(O)=C/C(=O)c1cn(Cc2ccccc2F)c2ccccc2c1=O
- selectivity ratio [1]: > 33.4
- CC50 (HeLa): > 50 µM
- inhibition [2]: 2.8%
- IC50 [3]: 125 µM
- IC50 [4]: 0.28 µM
- EC50 [5]: 1.5 µM

Compound: CCOC(=O)/C(O)=C/C(=O)c1cn(Cc2ccccc2OC)c2ccccc2c1=O [20, RDS-2163]
- selectivity ratio [1]: > 19.2
- CC50 (HeLa): > 50 µM
- inhibition [2]: 11.4%
- IC50 [3]: > 333 µM
- IC50 [4]: 1.4 µM
- EC50 [5]: 2.6 µM

Compound: CCOC(=O)/C(O)=C/C(=O)c1cn(Cc2ccc(F)cc2F)c2ccccc2c1=O
- selectivity ratio [1]: > 86.2
- CC50 (HeLa): > 50 µM
- inhibition [2]: 3%
- IC50 [4]: 2.2 µM
- EC50 [5]: 0.58 µM

Compound: O=C(O)/C(O)=C/C(=O)c1cn(Cc2ccncc2)c2ccccc2c1=O
- inhibition [2]: -2.6%
- IC50 [3]: > 1000 µM
- IC50 [4]: 16 µM
- EC50 [5]: > 50 µM

Compound: CCOC(=O)/C(O)=C/C(=O)c1cn(Cc2cccc(OC)c2)c2ccccc2c1=O
- selectivity ratio [1]: 5.2
- CC50 (HeLa): 44 µM
- inhibition [2]: 4.9%
- IC50 [3]: > 333 µM
- IC50 [4]: 16 µM
- EC50 [5]: 8.5 µM

Compound: CCOC(=O)/C(O)=C/C(=O)c1cn(Cc2ccc(F)c(F)c2)c2ccccc2c1=O
- selectivity ratio [1]: > 5.1
- CC50 (HeLa): > 50 µM
- inhibition [2]: 24%
- IC50 [4]: 5.5 µM
- EC50 [5]: 9.8 µM

Compound: O=C(O)/C(O)=C/C(=O)c1cn(Cc2cccc(Cl)c2F)c2ccccc2c1=O
- selectivity ratio [1]: > 2.1
- CC50 (HeLa): > 50 µM
- inhibition [2]: 12%
- IC50 [3]: 1.75 µM
- IC50 [4]: 0.018 µM
- EC50 [5]: 23.4 µM

Compound: CCOC(=O)/C(O)=C/C(=O)c1cn(Cc2ccc3ccccc3c2)c2ccccc2c1=O
- inhibition [2]: 29.7%
- IC50 [3]: > 333 µM
- IC50 [4]: 32 µM
- EC50 [5]: > 50 µM

Compound: CCOC(=O)/C(O)=C/C(=O)c1cn(Cc2cc(F)cc(F)c2)c2ccccc2c1=O
- selectivity ratio [1]: > 1.5
- CC50 (HeLa): > 50 µM
- inhibition [2]: 24%
- IC50 [4]: 11 µM
- EC50 [5]: 32.4 µM

Compound: COc1cc2c(cc1Cc1cccc(Cl)c1F)c(=O)c(C(=O)O)cn2[C@H](CO)C(C)C
- CC50 (HeLa): > 50 µM
- EC50 [5]: 0.0142 µM

Compound: O=C(O)/C(O)=C/C(=O)c1cn(Cc2ccc3ccccc3n2)c2ccccc2c1=O
- inhibition [2]: 16.4%
- IC50 [3]: 70 µM
- IC50 [4]: 0.4 µM
- EC50 [5]: > 50 µM

Compound: O=C(O)/C(O)=C/C(=O)c1cn(Cc2ccc(F)c(Cl)c2)c2c(Cl)cccc2c1=O
- inhibition [2]: 16%
- IC50 [3]: 9.8 µM
- IC50 [4]: 0.096 µM
- EC50 [5]: 50 µM

Compound: O=C(O)/C(O)=C/C(=O)c1cn(Cc2ccc3ccccc3c2)c2ccccc2c1=O
- selectivity ratio [1]: > 10.4
- CC50 (HeLa): > 50 µM
- inhibition [2]: 40.7%
- IC50 [3]: 18 µM
- IC50 [4]: < 0.45 µM
- EC50 [5]: 4.8 µM

Compound: O=C(O)/C(O)=C/C(=O)c1cn(Cc2ccccc2)c2ccccc2c1=O
- CC50 (HeLa): > 50 µM
- inhibition [2]: 9.6%
- IC50 [3]: 4 µM
- IC50 [4]: 0.034 µM
- EC50 [5]: 15.5 µM

Compound: CCOC(=O)/C(O)=C/C(=O)c1cn(Cc2ccc3ccccc3n2)c2ccccc2c1=O
- inhibition [2]: 4.4%
- IC50 [3]: > 1000 µM
- IC50 [4]: 3.5 µM
- EC50 [5]: > 50 µM

Compound: CCOC(=O)/C(O)=C/C(=O)c1cn(Cc2c(F)cccc2F)c2ccccc2c1=O
- selectivity ratio [1]: > 250
- CC50 (HeLa): > 50 µM
- inhibition [2]: 4.1%
- IC50 [3]: > 12.3 µM
- IC50 [4]: 0.25 µM
- EC50 [5]: < 0.2 µM

Compound: CCOC(=O)/C(O)=C/C(=O)c1cn(CCCCc2ccccc2)c2ccccc2c1=O
- inhibition [2]: 19.4%
- IC50 [3]: > 333 µM
- IC50 [4]: 120 µM
- EC50 [5]: > 50 µM

Compound: CCOC(=O)/C(O)=C/C(=O)c1cn(Cc2ccc(O)cc2)c2ccccc2c1=O
- selectivity ratio [1]: > 1.6
- CC50 (HeLa): > 50 µM
- inhibition [2]: 26%
- IC50 [3]: > 333 µM
- IC50 [4]: 1.4 µM
- EC50 [5]: 30.9 µM

Compound: COc1cccc(Cn2cc(C(=O)/C=C(\O)C(=O)O)c(=O)c3ccccc32)c1 [RDS-2161]
- inhibition [2]: 1.9%
- IC50 [3]: > 4.1 µM
- IC50 [4]: 0.14 µM
- EC50 [5]: > 50 µM

Compound: Cc1nnc(C(=O)NC(C)(C)c2nc(C(=O)NCc3ccc(F)cc3)c(O)c(=O)n2C)o1
- CC50 (HeLa): > 50 µM

Compound: CCOC(=O)/C(O)=C/C(=O)c1cn(Cc2ccccc2F)c2cc(Cl)ccc2c1=O
- selectivity ratio [1]: > 4.5
- CC50 (HeLa): > 50 µM
- inhibition [2]: 2.8%
- EC50 [5]: 11 µM

Compound: O=C(O)/C(O)=C/C(=O)c1cn(Cc2cccc(F)c2)c2ccccc2c1=O
- selectivity ratio [1]: > 1.8
- CC50 (HeLa): > 50 µM
- inhibition [2]: 2.4%
- IC50 [3]: 4.6 µM
- IC50 [4]: 0.015 µM
- EC50 [5]: 28.2 µM

Compound: CCOC(=O)/C(O)=C/C(=O)c1cn(Cc2ccccc2)c2ccccc2c1=O
- selectivity ratio [1]: > 50
- CC50 (HeLa): > 50 µM
- inhibition [2]: -3.3%
- IC50 [3]: > 1000 µM
- IC50 [4]: 0.7 µM
- EC50 [5]: 1 µM

Compound: CCOC(=O)/C(O)=C/C(=O)c1cn(Cc2cccc(F)c2)c2ccccc2c1=O [RDS-1624]
- selectivity ratio [1]: > 29.4
- CC50 (HeLa): > 50 µM
- inhibition [2]: -9.4%
- IC50 [3]: > 12.3 µM
- IC50 [4]: 4.9 µM
- EC50 [5]: 1.7 µM

Compound: CCOC(=O)/C(O)=C/C(=O)c1cn(Cc2cc(C)cc(C)c2)c2ccccc2c1=O
- inhibition [2]: 21%
- IC50 [4]: 1.3 µM
- EC50 [5]: > 50 µM

Compound: CCOC(=O)/C(O)=C/C(=O)c1cn(Cc2ccc([N+](=O)[O-])cc2)c2ccccc2c1=O
- inhibition [2]: 31.9%
- IC50 [3]: > 37 µM
- IC50 [4]: > 37 µM
- EC50 [5]: > 50 µM

Compound: O=C(O)/C(O)=C/C(=O)c1cn(Cc2ccc(F)c(Cl)c2)c2ccccc2c1=O
- inhibition [2]: 25%
- IC50 [3]: 21 µM
- IC50 [4]: 0.19 µM
- EC50 [5]: > 50 µM

Compound: CCOC(=O)/C(O)=C/C(=O)c1cn(Cc2cc(F)ccc2F)c2ccccc2c1=O
- inhibition [2]: 30%
- IC50 [4]: 3.7 µM
- EC50 [5]: > 50 µM

Compound: CCOC(=O)/C(O)=C/C(=O)c1cn(Cc2ccc(F)c(Cl)c2)c2c(Cl)cccc2c1=O
- inhibition [2]: 24%
- IC50 [3]: > 333 µM
- IC50 [4]: 25.1 µM
- EC50 [5]: > 50 µM

Compound: O=C(O)/C(O)=C/C(=O)c1cn(Cc2ccc(F)cc2)c2cc(Cl)c(Cl)cc2c1=O
- IC50 [3]: > 50 µM

Compound: CCOC(=O)/C(O)=C/C(=O)c1cn(Cc2ccc(OC)cc2)c2ccccc2c1=O
- inhibition [2]: 10%
- IC50 [3]: > 37 µM
- IC50 [4]: > 37 µM
- EC50 [5]: > 50 µM

Compound: CCOC(=O)/C(O)=C/C(=O)c1cn(Cc2ccc(F)c(Cl)c2)c2ccccc2c1=O
- selectivity ratio [1]: > 2.9
- CC50 (HeLa): > 50 µM
- inhibition [2]: 18%
- IC50 [3]: 266 µM
- IC50 [4]: 3.1 µM
- EC50 [5]: 17.4 µM

Compound: CCOC(=O)/C(O)=C/C(=O)c1cn(Cc2ccc(Cl)cc2)c2ccccc2c1=O
- inhibition [2]: 16.1%
- IC50 [3]: > 37 µM
- IC50 [4]: > 37 µM
- EC50 [5]: > 50 µM

Compound: CCOC(=O)/C(O)=C/C(=O)c1cn(Cc2ccncc2)c2ccccc2c1=O
- inhibition [2]: -5.6%
- IC50 [3]: > 333 µM
- IC50 [4]: 14 µM
- EC50 [5]: > 50 µM

Compound: O=C(O)/C(O)=C/C(=O)c1cn(CCCCc2ccccc2)c2ccccc2c1=O
- inhibition [2]: 33%
- IC50 [3]: > 333 µM
- IC50 [4]: < 0.45 µM
- EC50 [5]: > 50 µM
